Bioassay records deposited in PubChem BioAssay by several laboratories.
Compounds with a hit are over-represented: about 2% of the library has one in this group of screens.
PABP polyA inh: blocks human PABP binding to poly(A) RNA. P11940. fluorescence polarization. inhibition, % at 35 µM. 290,000 tested, 1% active. AID 2014;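 note: calls also rest on retests at 20 µM and on dose response follow-up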
Target sequence (P11940 whole entry, looked up): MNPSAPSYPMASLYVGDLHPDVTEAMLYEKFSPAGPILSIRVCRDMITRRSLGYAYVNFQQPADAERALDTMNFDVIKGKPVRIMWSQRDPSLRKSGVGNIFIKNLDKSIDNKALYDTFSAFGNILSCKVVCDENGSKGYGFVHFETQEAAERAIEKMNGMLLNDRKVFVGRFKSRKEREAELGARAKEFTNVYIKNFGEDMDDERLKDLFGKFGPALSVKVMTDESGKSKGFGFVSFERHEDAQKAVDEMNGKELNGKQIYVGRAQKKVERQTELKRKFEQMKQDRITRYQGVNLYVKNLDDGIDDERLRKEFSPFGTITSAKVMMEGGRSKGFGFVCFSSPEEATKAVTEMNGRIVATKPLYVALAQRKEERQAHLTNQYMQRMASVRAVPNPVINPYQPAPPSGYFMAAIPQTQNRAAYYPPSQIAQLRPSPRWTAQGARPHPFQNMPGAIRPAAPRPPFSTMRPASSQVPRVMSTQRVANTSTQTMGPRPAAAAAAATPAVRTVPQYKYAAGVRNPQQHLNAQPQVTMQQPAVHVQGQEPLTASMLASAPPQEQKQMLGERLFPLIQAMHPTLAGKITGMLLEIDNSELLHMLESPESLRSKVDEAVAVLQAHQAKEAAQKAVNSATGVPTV
eIF4H FP inh: inhibitors of RNA binding by human eIF4H. Q15056. eIF4H fluorescence polarization binding assay. inhibition, % at 35 µM. 290,000 tested, 0.94% active;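 note: calls also rest on retests at 20 µM and on dose response follow-up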
MLLE-PAM2 inh: inhibitors of microRNA-mediated deadenylation, human PABP1 MLLE binding; GST-MLLE / FITC-PAM2 fluorescence polarization; inhibition, % at 20 µM; 360,000 tested, 0.36% active; AID 588489; in the data active = inhibition above about 35%, passing the limit was not always enough;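 note: plate controls were DMSO wells with GST-MLLE for no effect and wells lacking GST-MLLE protein for full effect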
DNA FID counter: displaces DNA intercalator in HCV helicase counter-screen; DNA fluorescent intercalator displacement, fluorescence; inhibition, % at 7.9 µM; 290,000 tested, 0.17% active; in the data active = inhibition above about 37%;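 note: 0% = vehicle and 100% = reference compound; higher means more ethidium bromide displaced from hairpin DNA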
HCV NS3 hel inh: HCV NS3 helicase inhibition; NS3 helicase DNA unwinding, Cy5 molecular beacon fluorescence; inhibition, % at 10.9 µM; 290,000 tested, 0.56% active; AID 1800;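 active = inhibition above the mean of all tested compounds plus 3 SD, set per campaign, cut at about 35% in these data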;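 note: 0% = DMSO wells and 100% = thioflavine S control wells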
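Compound dosing – single dose, 10.9 µM nominal final, DMSO 0.8% final · System – NS3 helicase fragment of HCV · Buffer or medium – MOPS pH 6.5, MgCl2, DTT, Tween20, BSA · Signal – Cy5 beacon fluorescence read at start and 1 h · Also added – annealed dual-labelled DNA beacon duplex, ATP-started · Schedule – 1 h at 25 °C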
HCV core dimer: HCV core protein dimerization inhibition; TR-FRET GST/Flag-core106 dimerization, 1536-well; inhibition, % at 5 µM; 300,000 tested, 0.33% active;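 active = inhibition above the mean of all tested compounds plus 3 SD, set per screening campaign, cut at about 45% in these data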
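Material: Tagged HCV core106 pair (GST and Flag) | Amount: GST-core106 13.5 nM, Flag-core106 17 nM | Medium: KF-containing HEPES buffer, pH 7.45, DTT, CHAPS, BSA | Reagent: Eu donor and XL665 acceptor anti-tag antibodies | Schedule: 4 h at 22.5 °C | Technique: Time-resolved FRET, ex 340 nm, em 617 and 671 nm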
* = called active by the depositor; u = inconclusive; x = no result shown; + = active, no number. Unless noted, the rule behind the calls is not given here.

SMILES	PABP polyA inh	eIF4H FP inh	MLLE-PAM2 inh	DNA FID counter	HCV NS3 hel inh	HCV core dimer
OCCN(CCO)c1ncnc2c1sc1nc(N3CCOCC3)c3c(c12)CCCC3	2.1	-9.9	-18.7	-15.0	-9.9	-15.1
CCOC(=O)c1ccc(N2C(=O)[C@@H](c3ccccc3)[C@H]2c2ccccc2)cc1	x	x	0.7	x	x	x
Cc1ccc(S(=O)(=O)N2CCN(C(=O)COC(=O)COc3ccccc3C(C)C)CC2)c(C)c1	x	x	-88.3	x	x	x
CCN(C(=O)C(C)Sc1nnc(-c2ccncc2)n1C)C1CCCCC1 (centres undefined)	x	x	5.3	x	x	x
CCn1c(SCC(=O)N/N=C/C(C)=C\c2ccco2)nnc1-c1ccccc1	7.0*	51.4*	-8.1	-26.2	20.4	3.4
COc1ccc(C(N)=S)c(OC)c1	9.9	-9.0	38.6*	-2.0	-3.3	-15.8
O=c1[nH]nc(Sc2ccccc2)c(=S)[nH]1	x	x	45.5*	x	x	x
CCN(C(=O)c1c([N+](=O)[O-])cnn1C)c1ccccc1	x	x	-4.6	x	x	x
Cc1ccc(C(=O)C(NC(=O)c2ccco2)Nc2sc3c(c2C(N)=O)CCCC3)cc1 (centres undefined)	7.4	15.1	x	-17.2	3.8	65.5*
Cc1ccc(CSC2=Nc3ccccc3C3=NC(CC(=O)NCc4ccco4)C(=O)N23)cc1 (centres undefined)	29.1*	51.4*	-7.6	-23.9	30.5	64.2*
COC(=O)C1(C)CCCC2(C)c3cc(OC)ccc3C(=O)C(Br)C12 (centres undefined)	x	x	-114.0	x	x	x
NC(=O)[C@@H]1CCCN1C(=O)[C@@H](Cc1cnc[nH]1)NC(=O)[C@@H]1CCC(=O)N1	x	x	6.3	x	x	x
COc1ccc(NC(=O)CSc2nnc(-c3ccccc3C)n2N)cc1	-3.4	0.3	37.2*	-3.2	-3.2	0.0
CC1(C)CC(=O)C2=C(C1)OC(N)=C(C#N)C21CCN(Cc2ccccc2)CC1	u	u	15.6	-7.2	-11.2	5.4
On1c2c(c3c4nonc4ccc31)CCCC2	58.8*	77.1*	x	-4.5	5.6	-6.2
CCC(=O)N1CCN(c2ccc(NC(=S)NC(=O)c3ccc(OC)c([N+](=O)[O-])c3)cc2)CC1	-6.3	-3.1	41.8*	-20.0	-6.1	3.1
Cc1ccc(NC(=O)C2C3CCCC2C3c2ccccc2)cc1C (centres undefined)	66.8*	u	-4.6	-1.2	1.9	1.5
O=C(O)C(=O)/C(=C\c1cccc2ccccc12)c1ccc2ccccc2n1	91.3*	67.0*	-71.5	-4.5	2.1	18.8
COc1ccc(N2Cc3cccc(C(=O)N4CCN(C(=O)c5ccco5)CC4)c3C2=O)cc1	70.4*	93.3*	-9.7	-19.8	5.7	85.4*
COCCNS(=O)(=O)c1ccc2c(c1)oc(=O)c1cc(S(=O)(=O)NCCOC)ccc12	88.2*	-1.1	x	-4.9	1.6	2.2
COC(=O)c1cccc(C(=O)N2CCCC(Nc3ccc(C)c(C)c3)C2)c1 (centres undefined)	x	x	-14.9	-26.5	-6.0	4.5
O=[N+]([O-])c1ccc(N2CCOCC2)cc1SCc1ccco1	+	85.9*	5.3	-0.8	8.8	3.2
O=C(Cc1cccs1)NCc1ccccc1	1.2	1.1	8.4	0.6	5.5	0.1
O=C(NCCCO)c1ccc2nc(-c3ccco3)c(-c3ccco3)nc2c1	-1.1	95.6	21.2	-13.7	0.5	x
O=C(CSc1ccc(-c2cccnc2)nn1)c1ccc([N+](=O)[O-])cc1	-1.7	0.7	44.5*	1.8	2.4	30.3
SMILES	PABP polyA inh	eIF4H FP inh	MLLE-PAM2 inh	DNA FID counter	HCV NS3 hel inh	HCV core dimer
COCCN1CCc2[nH]c(=S)[nH]c(=O)c2C1	0.5	-7.7	39.6	-1.4	5.5	-5.7
ClN=C1C=CC=CC1=NCl	x	x	14.4	x	x	x
COc1cc(NS(=O)(=O)c2ccc(NC(=S)NC(=O)/C=C/c3ccc(F)cc3)cc2)ncn1	2.3	5.9	40.5*	-1.9	8.0	7.7
COCCN(C(=O)c1cccc(OC)c1)c1nnc(-c2ccncc2)s1	10.9	-3.5	0.7	-3.5	-5.7	-7.2
O=C(Nc1ccnn1C1CCN(C(=O)Cc2ccccc2F)CC1)C1CC1	7.6	-3.8	7.5	-10.4	0.9	-1.1
COc1ccc(OCC(=O)NC(=S)Nc2ccc(S(=O)(=O)Nc3cc(OC)nc(OC)n3)cc2)cc1	3.1	-3.7	48.6*	-5.6	-3.4	11.9
Cc1cc(S(=O)(=O)Nc2ccc(C(=O)NCCN3CCOCC3)cc2)ccc1F	x	x	12.8	x	x	x
O=C(O)C1OC(Oc2c(-c3ccc(O)c(O)c3)oc3cc(O)cc(O)c3c2=O)C(O)C(O)C1O (centres undefined)	13.8*	76.5*	x	-2.5	3.6	-23.1
N#CC1=C(N)n2c(s/c(=C\c3ccco3)c2=O)=C(C#N)C1c1ccco1 (centres undefined)	85.7*	98.9*	-45.7	4.7	23.8	23.1
COc1ccc(C(C(=O)NC2CCCC2)N(C(=O)c2snc(-c3ccc(F)cc3)c2N)c2ccc(OC)cc2)cc1 (centres undefined)	12.5	3.8	-5.7	-4.7	-11.7	48.3*
CC(C)c1ccc(O)c(NC(=S)NC(=O)CCc2ccccc2)c1	-0.7	11.7	42.6*	-14.1	-5.6	-0.5
C#CCNC(=O)c1csc([C@@H]2O[C@H](CO)[C@@H](O)[C@H]2O)n1	x	x	-5.9	x	x	x
C[n+]1cccc(C2C(C#N)=C(N)Oc3c2ccc2ccccc32)c1 (centres undefined)	70.4*	32.5	-62.6	28.4	-20.4	-10.7
O=c1c2c3c(sc2[nH]c(=S)n1Cc1ccco1)CCC3	57.7*	81.3*	5.0	-15.7	11.2	48.1*
O=c1[nH]c2cc3c(cc2cc1C(c1nnnn1Cc1ccccc1)N1CCN2CCCC2C1)OCCO3 (centres undefined)	-7.0	-9.7	-21.2	13.5	-22.1	18.9
NC(=O)c1c(NC(=O)C2c3ccccc3Oc3ccccc32)sc2c1CCCCC2	7.8	44.3	-18.0	-13.9	25.7	50.4*
C[C@H]1CN([C@@H](C)CO)C(=O)CCCn2cc(nn2)CO[C@@H]1CN(C)C(=O)Nc1ccc(N2CCN(C)CC2)cc1	x	x	8.6	x	x	x
CN1CCN(c2ncnc3c2ncn3[C@H]2CN(Cc3ccc(C(=O)O)cc3)C[C@@H](CO)O2)CC1	x	x	3.7	x	x	x
Cc1cc2cc(C(c3nnnn3Cc3ccco3)N3CCCCC3)c(=O)[nH]c2cc1C (centres undefined)	54.4*	56.6*	-21.3	-19.4	20.4	10.4
COCCn1c(SCc2nc3sc(C(=O)OC)c(C)c3c(=O)[nH]2)nc2ccccc21	23.5	53.2	-87.5	-1.1	-5.1	8.5
CCN(CC)C(=O)C1=C(C)N(CCCOC)C(=O)C(CC(=O)NCc2cccs2)C1 (centres undefined)	x	x	13.0	x	x	x
O=S(=O)(O)c1cc(O)c2c(O)c(N=Nc3cc(Cl)ccc3O)c(S(=O)(=O)O)cc2c1	75.0*	80.4*	4.0	-31.2	34.3	-98.5
CC1=C(C(=O)O)N2C(=O)C(NC(=O)c3ccc(F)cc3)C2SC1 (centres undefined)	x	x	42.8*	x	x	x
CCN(CC(=O)NCc1ccc(Cl)cc1)C(=O)/C=C/c1ccco1	56.5*	16.3*	-7.5	-8.1	14.1	-0.6
